# Compound activity: PubChem BioAssay, several laboratories
# PfM18AAP inh-1: PfM18AAP inhibitors, malaria aminopeptidase, primary screen, biochemical, QFRET, recombinant enzyme; M18 aspartyl aminopeptidase (Plasmodium falciparum 3D7); H-Glu-NHMec fluorogenic cleavage; inhibition, % at 7.35 µM; actives 1.2% (n = 290,000);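 active means inhibition above the campaign mean inhibition over all tested compounds plus 3 SD, cut at about 28% in these data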;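 further: 0% = plate median of test compound wells and 100% = 2 mM ZnCl2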
# zVAD death inh: inhibitors of zVAD-triggered necroptosis, primary screen, L929 cells. viability rescue, % at 10 µM. actives 0.38% (n = 220,000). L929 zVAD necroptosis rescue, ATP luminescence, 24 h; with zVAD 60 µM;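 active means activation, scaled between plate controls, above about 75%, limit read from the data; inactive means activation under that limit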;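 further: 0% = zVAD with DMSO and 100% = DMSO alone without zVAD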
# RBBP9 inh: human RBBP9 inhibitors, primary screen, biochemical, fluorescence polarization, FP-Rh probe, HTS. Serine hydrolase RBBP9 (Homo sapiens), O75884. inhibition, % at 7.94 µM. recombinant RBBP9. actives 0.2% (n = 220,000). AID 1515, 2009;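 active means inhibition above the campaign mean of all tested compounds plus 3 SD, cut at about 14% in these data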;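 further: plate controls were DMSO wells with RBBP9 for no effect and wells lacking RBBP9 protein for full effect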
# Target sequence (O75884 whole entry, looked up): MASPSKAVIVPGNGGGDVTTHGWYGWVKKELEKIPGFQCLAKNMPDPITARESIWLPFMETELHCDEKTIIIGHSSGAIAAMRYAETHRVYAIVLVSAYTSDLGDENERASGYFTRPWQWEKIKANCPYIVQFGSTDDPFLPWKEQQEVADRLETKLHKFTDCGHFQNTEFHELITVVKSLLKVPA
#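 System: RBBP9 protein | Quantity: 2.5 µM RBBP9 dispensing solution, before mixing | Reagent: FP-Rh probe, 375 nM dispensing solution | Timing: Enzyme-compound preincubation 30 min, then probe labeling 45 min, 25 °C | Measured by: Fluorescence polarization | Read-out: % inhibition | Replication: One well per compound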
# TbHK1 inh: Trypanosoma brucei hexokinase 1 inhibitors, primary screen, biochemical, G6PDH-coupled NADH absorbance, MLSCN library. hexokinase 1 [Trypanosoma brucei]. recombinant TbHK1, G6PDH-coupled NADH A340. inhibition, % at 10 µM. actives 0.11% (n = 220,000). AID 1430, 2008;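 active means inhibition of 50% or more in the single-dose primary screen; inactive means inhibition below 50%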
# TNF death inh: inhibitors of TNF-alpha triggered necroptosis, primary screen, cell-based, Jurkat FADD-/-, single concentration; Jurkat FADD-/- TNF necroptosis rescue, ATP luminescence, 24 h; 0 = TNF only, 100 = no-TNF cells; activation (protection from cell death), % at 10 µM; actives 0.068% (n = 220,000); AID 463075, 2010;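 active means activation, meaning protection from cell death, of at least 50% relative to plate controls; inactive means activation below 50%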;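 further: necroptosis triggered by 40 ng/mL TNF-alpha added together with compound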
# Lipid droplet: inhibitors of hepatocyte lipid droplet formation, primary screen, imaging, high-throughput imaging, BODIPY stain; inhibition, % at 6.5 µM; AID 1656, 2009; actives 0.4% (n = 240,000); AML12 mouse hepatocytes, oleate lipid droplets;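 active means lipid droplet intensity inhibited by at least 50%, with more than 500 cells counted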
#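 Assay system: AML12 hepatocytes (mouse) / Also added: 100 µM oleic acid challenge / Times: overnight treatment with compound plus oleate / Detection: high-content imaging of BODIPY-stained droplets and DAPI nuclei / Evaluation: % inhibition of lipid droplet signal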
# PfM18AAP inh-2: PfM18AAP inhibitors, malaria aminopeptidase, confirmation, biochemical, QFRET, recombinant enzyme, triplicate. H-Glu-NHMec fluorogenic cleavage. actives 28% (n = 2,400). shares compounds with PfM18AAP inh-1. inhibition, % at 7.35 µM;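 active means mean inhibition over replicate wells above the hit cutoff set for the earlier primary screen, cut at about 29% in these data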;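 further: 0% = median of test compound wells and 100% = 2 mM ZnCl2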
# CTSL1 counter: cathepsin L1 inhibitors, retest, confirmation, counter-screen for PFM18AAP inhibitor project, biochemical, QFRET, triplicate | purified cathepsin L1, Z-Leu-Arg-MCA fluorescence | inhibition, % at 5.96 µM | shares compounds with PfM18AAP inh-1 | 2,400 tested, under 10 active;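 active means average inhibition across replicates above the hit cutoff set in the earlier primary screen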;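 further: 0% = median of test compound wells and 100% = Z-Phe-Ala-diazomethylketone 1 µM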
# Target sequence (P07711 whole entry, looked up): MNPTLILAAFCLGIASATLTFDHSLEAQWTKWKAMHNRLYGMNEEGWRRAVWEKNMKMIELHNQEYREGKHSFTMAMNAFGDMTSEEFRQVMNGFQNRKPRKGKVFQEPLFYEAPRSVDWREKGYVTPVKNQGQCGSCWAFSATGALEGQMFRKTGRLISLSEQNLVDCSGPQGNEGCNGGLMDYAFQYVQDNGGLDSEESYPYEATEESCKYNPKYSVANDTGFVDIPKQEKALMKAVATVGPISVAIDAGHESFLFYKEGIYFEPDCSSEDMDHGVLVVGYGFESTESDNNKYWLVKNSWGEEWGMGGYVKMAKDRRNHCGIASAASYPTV
# Numbers without * were called inactive; . = no result given. Most compounds without a hit are left out; they make up all but 2% or so of the library.
SMILES,PfM18AAP inh-1,zVAD death inh,RBBP9 inh,TbHK1 inh,TNF death inh,Lipid droplet,PfM18AAP inh-2,CTSL1 counter
CCOC(=O)C1C(=O)NC(N2CCN(Cc3ccccc3)CC2)=NC1c1ccco1 (stereo unspecified),-2.5,0.1,-3.9,-1.5,0.7,.,.,.
O=c1nc(N/N=C/C=C/c2ccccc2)cn[nH]1,41.2*,-0.1,0.8,-30.4,0.9,.,-1.2,3.6
O=C(O)c1ccccc1C(=O)Nn1cnnc1,37.5*,.,.,.,.,3.9,35.9*,-2.5
COc1ccc(C(=O)C[n+]2cc(-c3ccc(OC)cc3)n3c2CCCC3)cc1,-8.8,1.1,-3.1,10.0,-1.0,-0.2,.,.
Oc1ccc(N2CCN(CC(O)c3ccccc3)CC2)cc1 (stereo unspecified),51.5*,.,.,.,.,2.9,-21.8,0.2
O=C(CCc1nnc2ccc(NCc3ccco3)nn12)Nc1ccccc1F,48.5*,.,.,.,.,10.6,-20.8,-1.2
Oc1ccc(/C=N/N2CCN(C3c4ccccc4-c4ccccc43)CC2)cc1O,50.5*,1.3,-6.6,-17.1,-22.3,1.6,35.6*,-4.6
CC1=C(C#N)c2nc(N)c(C#N)c(C)c2/C1=C\c1ccc(OCC(=O)O)c(Cl)c1,-4.2,0.5,-9.1,-11.2,-5.1,.,.,.
Cc1ccc(NC(=O)Nc2cccc(F)c2)nc1,2.6,.,.,.,.,-9.8,.,.
Cc1ccc(/C(=N\S(=O)(=O)c2ccc(Br)cc2)Nc2ccccc2C)cc1,-0.7,.,.,.,.,-7.8,.,.
Cc1ccc(C(c2c(C)[nH][nH]c2=O)c2c(C)[nH][nH]c2=O)cc1[N+](=O)[O-],33.8*,0.4,-9.1,38.0,1.3,5.1,23.2,1.6
Cc1cnc(SCCc2ccncc2)nc1C,62.5*,-0.4,4.6,-4.6,0.4,-17.7,-7.9,-0.8
COCC(C)n1c(SCc2cc(=O)n3cc(C)ccc3n2)nc2ccccc2c1=O (stereo unspecified),-3.1,-0.7,-7.3,-12.6,-5.2,21.2,.,.
CCOC(=O)c1c(NC(=O)CSc2nc3cc(Cl)ccc3c(=O)n2Cc2ccco2)sc(C(=O)N(C)C)c1C,-2.0,0.5,-10.6,-8.2,-7.9,-59.6,.,.
O=C(/C=C/c1ccc(O)c(O)c1)OC1C(O)CC(OC(=O)/C=C/c2ccc(O)c(O)c2)(C(=O)O)CC1O (stereo unspecified),76.5*,1.1,-6.2,-94.8,1.1,0.8,64.3*,5.9
Cc1[nH]n(-c2ccccc2)c(=O)c1N=Nc1c(Cl)cccc1Cl,-1.9,.,.,.,.,0.6,.,.
Nc1c(C(=O)c2ccccc2)sc2nsc(SCCN3CCCC3)c12,35.1*,17.4,2.0,-7.8,-14.6,-3.9,-30.2,-4.2
Cc1ccc(-n2cnc3cc(NCc4cccs4)ccc32)cc1,24.1,1.2,0.9,-0.9,-1.2,-10.3,.,.
COc1ccc(NC2=CC(=O)CC(C)(C)C2)cc1OC,7.0,-0.3,0.9,-21.3,-0.6,.,.,.
C/C(=N\Nc1ccc(C(=O)O)cc1)c1ccc(S(=O)(=O)NCc2ccco2)cc1,35.7*,0.8,-6.9,-19.4,-0.5,-5.9,1.2,2.4
CCOc1cc(/C=C2/SC(=S)N(C)C2=O)ccc1Oc1ccc([N+](=O)[O-])cc1[N+](=O)[O-],-8.2,7.2,-6.5,-9.3,-0.6,-4.9,.,.
CN(C)c1ccc(NC(=S)c2ccc3ccccc3n2)cc1,34.6*,.,.,.,.,47.1,22.4,-3.8
COc1ccc(CN2CCN(C(=O)c3cccc4ccccc34)CC2)cc1Br,4.8,.,.,.,.,-2.0,.,.
Cn1c(=O)n(Cc2ccccc2Cl)c2ccccc21,-2.0,-0.4,-3.9,0.0,-1.7,5.0,.,.
O=C(CCCC(=O)N(CC(=O)NC1CCCCC1)Cc1ccc2c(c1)OCO2)Nc1ccccn1,-1.9,-1.3,-4.0,-2.7,-1.1,2.6,.,.
SMILES,PfM18AAP inh-1,zVAD death inh,RBBP9 inh,TbHK1 inh,TNF death inh,Lipid droplet,PfM18AAP inh-2,CTSL1 counter
O=C(CP(=O)(c1ccccc1)c1ccccc1)Nn1cnnc1,34.5*,1.4,2.2,30.2,0.1,.,49.1*,5.2
O=C(Nn1cnnc1)c1cc(Cl)cc(Cl)c1,47.0*,.,.,.,.,-10.6,32.3*,-6.9
COc1ccccc1N1CCN(S(=O)(=O)c2c(C)[nH]c(=O)[nH]c2=O)CC1,-3.0,0.3,0.0,-3.0,-0.1,-15.7,.,.
Cc1occc1C(=O)N1CCCC(N2CCN(c3ccccc3F)CC2)C1 (stereo unspecified),2.3,.,.,.,.,7.1,.,.
Cc1ccc(C2C3=C(CCCC3=O)Nc3[nH]c(=S)[nH]c(=O)c32)cc1 (stereo unspecified),40.5*,-1.4,-14.0,-5.1,-1.8,.,38.2*,4.5
Cn1c(=O)[nH]c(=O)c2c1[nH]c(=S)n2CCCc1ccccc1,57.6*,.,.,.,.,.,40.7*,2.4
Cc1cc2oc(=O)cc(-c3cc4ccccc4o3)c2cc1O,58.0*,.,.,.,.,-6.6,-21.1,-3.6
Cc1cc(C(=O)Nn2cnnc2)ccc1[N+](=O)[O-],46.2*,.,.,.,.,3.6,51.1*,5.7
CNC(=O)Cn1nc(-c2ccc(Cl)cc2)c2ccccc2c1=O,-2.8,.,.,.,.,5.5,.,.
CC(=O)c1c(C)[nH]c(C(=O)Nc2nc(-c3ccc(Cl)cc3)cs2)c1C,0.6,0.4,-11.2,-7.2,1.2,-2.0,.,.
O=c1nc(N/N=C/c2c[nH]c3ccccc23)cn[nH]1,40.2*,-0.5,1.1,-50.4,-5.0,-30.5,0.5,-3.2
Cn1c(C(=O)N2CCN(c3ccccc3)CC2)cc2cc(Cl)ccc21,-18.2,.,.,.,.,-1.4,.,.
Cc1ccc(S(=O)(=O)NNC(=O)C(O)(c2ccccc2)c2ccccc2)cc1,6.5,-0.1,4.7,21.2,0.5,-8.8,.,.
COc1c(O)cc2oc(-c3ccc(O)cc3)cc(=O)c2c1O,.,72.3,.,-34.7,-4.0,14.7,.,.
O=C(NC(=S)Nc1ccc(NC(=O)c2ccccc2)cc1)c1ccc(F)cc1,-3.0,.,.,.,.,-26.0,.,.
Cn1c(=O)oc2cc(S(=O)(=O)NCCC(=O)N3CCc4ccccc43)ccc21,5.8,0.7,1.9,2.8,-0.6,.,.,.
CCOC(=O)N/N=C/c1cc(OC)c(O)c(OC)c1,10.7,-0.1,-3.5,-18.5,-0.1,12.1,.,.
O=C(CCC(=O)c1ccc(Oc2ccccc2)cc1)Nc1ccc(C(=O)O)cc1,1.7,.,.,.,.,-1.6,.,.
O=C(N/N=C\c1ccc(-c2ccc([N+](=O)[O-])cc2)o1)c1ccc2c(c1)OCO2,-3.4,1.1,-10.6,-6.0,1.9,-1.9,.,.
